Assay results: ChEMBL document CHEMBL4346661, “Design, synthesis and evaluation of novel diaryl-1,5-diazoles derivatives bearing morpholine as potent dual COX-2/5-LOX inhibitors and antitumor agents” (Eur J Med Chem, 2019)

Tests used:
HeLa = assay: Antiproliferative activity against human HeLa cells incubated for 48 hrs by MTT assay; assay type: functional, cell-based
Summary of the method: (§1)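 MTT assay on F10 (murine melanoma), HeLa, A549, MCF-7 and 293T (human renal epithelium) cells. IC50 given as mean ± SD of three independent experiments.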

A549 = assay: Antiproliferative activity against human A549 cells incubated for 48 hrs by MTT assay; assay type: functional, cell-based; conditions: A549, 48 h; summary of the method: as §1
B16-F10 = assay: Antiproliferative activity against mouse B16F10 cells incubated for 48 hrs by MTT assay; assay type: functional, cell-based; conditions: B16-F10, 48 h; summary of the method: as §1
[1] = Inhibition of 5-LOX assessed as calcium ionophore A23187-stimulated LTB4 production preincubated for 30 mins followed by calcium ionophore A23187 addition and measured after 30 mins by ELISA
MCF7 = assay: Antiproliferative activity against human MCF7 cells incubated for 48 hrs by MTT assay; assay type: functional, cell-based; conditions: MCF7, 48 h; summary of the method: as §1
HEK-293T = assay: Antiproliferative activity against human 293T cells incubated for 48 hrs by MTT assay; assay type: cell-based; summary of the method: as §1
[2] = target: T1, Prostaglandin G/H synthase 2 (Homo sapiens, UniProt P35354); assay: Inhibition of COX2 (unknown origin) using arachidonic acid as substrate incubated for 10 mins by Ellman's reagent based COX-1/COX-2 ELISA assay
T1 sequence (P35354 whole entry): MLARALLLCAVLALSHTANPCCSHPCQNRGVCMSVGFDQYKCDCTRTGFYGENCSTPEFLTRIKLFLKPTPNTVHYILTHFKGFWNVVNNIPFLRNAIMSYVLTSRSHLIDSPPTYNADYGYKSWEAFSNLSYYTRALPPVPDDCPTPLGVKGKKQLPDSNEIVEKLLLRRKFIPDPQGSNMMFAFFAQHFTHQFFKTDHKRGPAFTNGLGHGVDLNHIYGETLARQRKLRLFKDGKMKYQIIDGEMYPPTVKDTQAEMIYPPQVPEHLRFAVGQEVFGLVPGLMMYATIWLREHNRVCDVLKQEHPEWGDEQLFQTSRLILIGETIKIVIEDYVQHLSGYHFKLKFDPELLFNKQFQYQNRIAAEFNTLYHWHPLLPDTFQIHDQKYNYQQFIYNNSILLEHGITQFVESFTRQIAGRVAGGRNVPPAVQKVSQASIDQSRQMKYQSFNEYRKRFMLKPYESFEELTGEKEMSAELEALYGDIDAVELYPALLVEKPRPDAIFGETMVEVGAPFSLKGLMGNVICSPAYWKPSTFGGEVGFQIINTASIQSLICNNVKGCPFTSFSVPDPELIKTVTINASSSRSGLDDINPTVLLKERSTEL

IC50 (HeLa)	IC50 (A549)	IC50 (B16-F10)	IC50 [1]	IC50 (MCF7)	IC50 [2]	SMILES	IC50 (HEK-293T)
> 100 µM	30.8 µM	> 100 µM	3.41 µM	18.9 µM	0.67 µM	NS(=O)(=O)c1ccc(-n2nc(C(=O)N3CCSCC3)cc2-c2ccccc2)cc1	164 µM
22.6 µM	20 µM	> 100 µM	0.98 µM	17.9 µM	0.31 µM	NS(=O)(=O)c1ccc(-n2nc(C(=O)N3CCOCC3)cc2-c2ccc(Br)cc2)cc1	160 µM
26.5 µM	22.5 µM	23.8 µM		24.8 µM		NS(=O)(=O)c1ccc(-n2nc(C(=O)O)cc2-c2ccc(C(F)(F)F)cc2)cc1	190 µM
25.4 µM	23 µM	22 µM	0.87 µM	25.8 µM	0.25 µM	NS(=O)(=O)c1ccc(-n2nc(C(=O)OCCN3CCOCC3)cc2-c2ccc(Cl)cc2)cc1	122 µM
19.2 µM	17.8 µM	12.9 µM	0.84 µM	15 µM	0.91 µM	CCOc1ccc(-c2cc(C(=O)NCCCN3CCOCC3)nn2-c2ccc(S(N)(=O)=O)cc2)cc1	138 µM
20.8 µM	16.5 µM	24.2 µM	0.86 µM	25.8 µM	0.85 µM	CCOc1ccc(-c2cc(C(=O)NCCN3CCOCC3)nn2-c2ccc(S(N)(=O)=O)cc2)cc1	155 µM
22.4 µM	17.7 µM	22.7 µM	0.82 µM	17.2 µM	0.56 µM	NS(=O)(=O)c1ccc(-n2nc(C(=O)OCCCN3CCOCC3)cc2-c2ccccc2)cc1	95.5 µM
> 100 µM	27.5 µM	20.5 µM	0.89 µM	20 µM	0.23 µM	NS(=O)(=O)c1ccc(-n2nc(C(=O)N3CCOCC3)cc2-c2ccc(F)cc2)cc1	206 µM
20 µM	19.5 µM	> 100 µM	0.89 µM	23 µM	0.31 µM	NS(=O)(=O)c1ccc(-n2nc(C(=O)NCCN3CCOCC3)cc2-c2ccc(Cl)cc2)cc1	112 µM
> 100 µM	26.1 µM	16.2 µM	1.19 µM	16.5 µM	0.69 µM	NS(=O)(=O)c1ccc(-n2nc(C(=O)N3CCOCC3)cc2-c2ccccc2)cc1	184 µM
> 100 µM	> 100 µM	> 100 µM	1.79 µM	> 100 µM	0.35 µM	NS(=O)(=O)c1ccc(-n2nc(C(=O)N3CCOCC3)cc2-c2ccc(Cl)cc2)cc1	> 300 µM
13.2 µM	14.5 µM	10.3 µM	1.32 µM	14.4 µM	0.19 µM	NS(=O)(=O)c1ccc(-n2nc(C(=O)N3CCSCC3)cc2-c2cccc(F)c2)cc1	176 µM
21.8 µM	> 100 µM	30.8 µM	0.96 µM	39.2 µM	0.64 µM	NS(=O)(=O)c1ccc(-n2nc(C(=O)NCCN3CCOCC3)cc2-c2ccccc2)cc1	151 µM
> 100 µM	> 100 µM	18.1 µM	0.84 µM	19.3 µM	0.21 µM	NS(=O)(=O)c1ccc(-n2nc(C(=O)OCCN3CCOCC3)cc2-c2ccc(F)cc2)cc1	146 µM
26.7 µM	18.2 µM	13.7 µM	0.87 µM	19.8 µM	1.05 µM	COc1ccc(-c2cc(C(=O)OCCCN3CCOCC3)nn2-c2ccc(S(N)(=O)=O)cc2)cc1	169 µM
20.3 µM	16 µM	13 µM	1.19 µM	17.9 µM	1.95 µM	COc1cccc(-c2cc(C(=O)N3CCSCC3)nn2-c2ccc(S(N)(=O)=O)cc2)c1	177 µM
20.4 µM	17.6 µM	19.5 µM	0.91 µM	15 µM	0.87 µM	COc1ccc(-c2cc(C(=O)NCCN3CCOCC3)nn2-c2ccc(S(N)(=O)=O)cc2)cc1	144 µM

IC50 (HeLa)	IC50 (A549)	IC50 (B16-F10)	IC50 [1]	IC50 (MCF7)	IC50 [2]	SMILES	IC50 (HEK-293T)
> 100 µM	22.8 µM	21.4 µM	1.24 µM	17.9 µM	0.93 µM	Cc1ccc(-c2cc(C(=O)N3CCOCC3)nn2-c2ccc(S(N)(=O)=O)cc2)cc1	190 µM
> 100 µM	19.2 µM	13 µM	0.98 µM	16.3 µM	0.71 µM	COc1ccc(-c2cc(C(=O)NCCCN3CCOCC3)nn2-c2ccc(S(N)(=O)=O)cc2)cc1	200 µM
13.6 µM	19.9 µM	15.5 µM	1.57 µM	18.1 µM	0.89 µM	Cc1ccc(-c2cc(C(=O)N3CCSCC3)nn2-c2ccc(S(N)(=O)=O)cc2)cc1	106 µM
24.1 µM	17.2 µM	13.2 µM	1.01 µM	19.7 µM	1.21 µM	COc1ccc(-c2cc(C(=O)N3CCSCC3)nn2-c2ccc(S(N)(=O)=O)cc2)cc1	211 µM
27.2 µM	41.7 µM	18.6 µM	0.95 µM	15 µM	2.99 µM	CCOc1ccc(-c2cc(C(=O)N3CCOCC3)nn2-c2ccc(S(N)(=O)=O)cc2)cc1	116 µM
21.4 µM	> 100 µM	26.8 µM	0.85 µM	22.1 µM	5.47 µM	NS(=O)(=O)c1ccc(-n2nc(C(=O)OCCCN3CCOCC3)cc2-c2ccc(Cl)cc2)cc1	189 µM
16 µM	17.7 µM	12.1 µM	1.21 µM	14.6 µM	1.28 µM	NS(=O)(=O)c1ccc(-n2nc(C(=O)N3CCSCC3)cc2-c2ccc(Br)cc2)cc1	197 µM
> 100 µM	> 100 µM	> 100 µM	2.31 µM	39.8 µM	0.23 µM	NS(=O)(=O)c1ccc(-n2nc(C(=O)N3CCSCC3)cc2-c2ccc(Cl)cc2)cc1	232 µM
> 100 µM	> 100 µM	> 100 µM	1.01 µM	15.8 µM	0.16 µM	NS(=O)(=O)c1ccc(-n2nc(C(=O)NCCN3CCOCC3)cc2-c2ccc(F)cc2)cc1	112 µM
> 100 µM	> 100 µM	> 100 µM	0.72 µM	15.4 µM	7.64 µM	CCOc1ccc(-c2cc(C(=O)OCCCN3CCOCC3)nn2-c2ccc(S(N)(=O)=O)cc2)cc1	179 µM
29.8 µM	21.5 µM	20.2 µM	0.79 µM	18.8 µM	1.11 µM	CCOc1ccc(-c2cc(C(=O)OCCN3CCOCC3)nn2-c2ccc(S(N)(=O)=O)cc2)cc1	116 µM
> 100 µM	> 100 µM	> 100 µM	0.75 µM	> 100 µM	3.57 µM	NS(=O)(=O)c1ccc(-n2nc(C(=O)OCCCN3CCOCC3)cc2-c2ccc(F)cc2)cc1	> 300 µM
27.7 µM	25.2 µM	21.8 µM	2.59 µM	20 µM	0.39 µM	NS(=O)(=O)c1ccc(-n2nc(C(=O)N3CCOCC3)cc2-c2ccc(C(F)(F)F)cc2)cc1	199 µM
> 100 µM	> 100 µM	29.2 µM	0.96 µM	26 µM	2.25 µM	COc1cccc(-c2cc(C(=O)N3CCOCC3)nn2-c2ccc(S(N)(=O)=O)cc2)c1	134 µM
27.4 µM	20.5 µM	21.8 µM	0.93 µM	18.1 µM	0.42 µM	NS(=O)(=O)c1ccc(-n2nc(C(=O)NCCCN3CCOCC3)cc2-c2ccccc2)cc1	156 µM
29.2 µM	18.2 µM	26.4 µM	1.27 µM	18.2 µM	0.21 µM	NS(=O)(=O)c1ccc(-n2nc(C(=O)N3CCSCC3)cc2-c2ccc(F)cc2)cc1	174 µM
